# Test results taken from PubChem BioAssay AID821 (SRMLSC, 2007).
# Active and inactive are the calls of the source.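 Rule for the calls: active = compounds whose fitted half-maximal concentration for reducing fibroblast viability is 100 µM or lower; inactive = the rest.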
# Test system: LL 47 lung fibroblast viability, ATP luminescence
# Experiment: LL 47 lung fibroblast growth inhibition, concentration-response, selectivity test for endothelial growth inhibitor program, cellular, luminescent ATP readout (AID 821);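 note: cells exposed to compound for 72 h at 37 °C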
# In short: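 Assay system: LL 47 human lung fibroblasts; Compound: dose series 0.039–20 µM final, 0.2% DMSO; Schedule: 72 h compound treatment at 37 °C after overnight attachment; Technique: CellTiter-Glo luminescence; Evaluation: percent viability relative to untreated wells, EC50 via 4-parameter fit.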
row,Structure (SMILES),EC50
1,O=C(C#Cc1cccc([N+](=O)[O-])c1)c1ccccc1,18.5 µM
2,Cc1cccc(CS(=O)(=O)c2nnc([C@H](Cc3ccccc3)NC(=O)OC(C)(C)C)o2)c1,16.7 µM
3,CCCCCCOC(=O)C(C#N)c1nc2ccccc2nc1N1CCN(CC)CC1 (stereo unspecified),17.6 µM
4,CCCCN(C)S(=O)(=O)c1ccc(C(=O)Nc2nnc(-c3cccs3)o2)cc1,11.5 µM
5,CCSc1nnc(NC(=O)c2ccccn2)s1,16.5 µM
6,COc1cccc2sc(Nc3nc(C)c(C(C)=O)s3)nc12,5.54 µM
7,Cn1cc(/C=N/n2cnc3scc(-c4ccccc4)c3c2=O)c2ccccc21,12.9 µM
8,COc1cc(NC(=O)Nc2cccc(Cl)c2)c(OC)cc1NC(=O)CN1CCCCC1,20.3 µM
9,Oc1cccc2ccc(/C=C/c3cccs3)nc12,9.71 µM
10,CC1CC(C)CN(S(=O)(=O)c2ccc(C(=O)NCCCn3ccnc3)cc2)C1 (stereo unspecified),1.77 µM
11,CN(C)C(=O)CSc1cccc2cccnc12,13.7 µM
12,O=C(c1ccc(F)cc1)C(CN1CCOCC1)c1ccccc1 (stereo unspecified),6.42 µM
13,O=C1C=C(c2ccc(Cl)cc2)C(=O)N1Nc1ccccc1,14.9 µM
14,COc1ccc(C(=O)C(CN2CCOCC2)c2ccccc2)cc1 (stereo unspecified),4.7 µM
15,Cc1cc(NC(=O)CSc2nc3c(sc4ccccc43)c(=O)n2CCCN2CCOCC2)n[nH]1,> 10 µM (inactive)
16,O=S(=O)(CCN(CCS(=O)(=O)C(F)(F)F)CC1CCCO1)C(F)(F)F (stereo unspecified),5.88 µM
17,CCOC(=O)CSc1cccc2cccnc12,12.6 µM
18,CC1CC(C)CN(S(=O)(=O)c2ccc(C(=O)Nc3nnc(-c4cccs4)o3)cc2)C1 (stereo unspecified),8.61 µM
19,CCOC(=O)c1cnc(-n2nc(C)cc2C)nc1Nc1ccc(N(C)C)cc1,14.6 µM

row,Structure (SMILES),EC50
1,Fc1ccc2c(Cl)c(-c3nnc(-c4cccs4)o3)sc2c1,11.4 µM
2,CCOC(=O)c1cnc(-n2nc(C)cc2C)nc1NCCc1ccccc1,14.2 µM
3,N#CC(c1ccccc1)c1ccc2c(C(F)(F)F)cc(C(F)(F)F)nc2n1 (stereo unspecified),18 µM
4,O=C(Nc1ccc(-c2nc3c(ccc4ccccc43)o2)cc1)c1ccco1,10.9 µM
5,N=c1n(CCN2CCCCC2)c2ccccc2n1CC(O)c1cccc(Br)c1 (stereo unspecified),13.3 µM
6,Cc1cc(C)c2oc(-c3ccc(Cl)c(NC(=O)c4ccc(C#N)cc4F)c3)nc2c1,6.89 µM
7,COc1ccc(S(=O)(=O)Nc2ccc(O)c3ccccc23)cc1,13.1 µM
8,O=C(CCS(=O)(=O)c1ccccc1)Nc1nc2c(s1)CCCC2,14.3 µM
9,C=CCn1c(SCC(=O)c2c(N)n(CCC)c(=O)n(C)c2=O)nc2sc(CC)cc2c1=O,15.3 µM
10,COc1ccc(Nc2nc(N3CCCC3)nc3ccccc23)c(OC)c1,14.4 µM
11,COC(=O)c1ccc2c(=O)n(Cc3ccco3)c(SCC(=O)Nc3ccc(C)c(Cl)c3)nc2c1,4.07 µM
12,Cn1c(=NC(=O)CCl)sc2ccccc21,< 0.039 µM
13,Cc1ccccc1CS(=O)(=O)c1nnc([C@H](Cc2ccccc2)NC(=O)OC(C)(C)C)o1,13.1 µM
14,Cn1c(=O)n(C)c2cc(NC(=O)CCl)ccc21,10 µM
15,CN1C[C@H](CNC(=O)OCc2ccccc2)C[C@@H]2c3cccc4c3c(cn4C)C[C@H]21,15 µM
16,Cc1ccc(-c2nn3c(C)nnc3s2)cc1NC(=O)c1ccc(-c2cccc(Cl)c2)o1,13.1 µM
17,CN(CCO)c1cc(Sc2nc3ccccc3s2)c2nonc2c1[N+](=O)[O-],18.6 µM
18,Cc1cc(NC(c2cccnc2)c2ccc3cccnc3c2O)no1 (stereo unspecified),2.93 µM
19,CC1(C)Cc2c(c(N3CCOCC3)nc3snc(N)c23)CO1,10.9 µM

row,Structure (SMILES),EC50
1,CCCCS(=O)(=O)/C=C\C=C/S(=O)(=O)CCCC,0.936 µM
2,COc1cc(NC(=O)c2cccs2)c(C(=O)OCC(=O)NCc2ccccc2)cc1OC,20.6 µM
3,COCc1cc(=O)[nH]c(Nc2nc(C)c3ccccc3n2)n1,20.3 µM
4,CN1CCN(Cc2cc(COCc3ccccc3)c3cccnc3c2O)CC1,2.92 µM
5,N=c1c2c(-c3ccccc3)c(-c3ccccc3)n(Cc3ccco3)c2ncn1Cc1ccco1,7.06 µM
6,COc1ccc2c(c1)c1nc3ccccc3nc1n2CC(=O)OC(C)C,15.5 µM
7,O=C(c1nn2c(C(F)(F)F)cc(-c3ccco3)nc2c1Br)N1CCCc2ccccc21,4.78 µM
8,O=C(CSc1cccc2cccnc12)N1CCCC1,12.7 µM
9,O=S1(=O)C=C(Sc2nnc(-c3ccccc3)o2)c2ccccc21,1.71 µM
10,COc1cc(C(C[N+](=O)[O-])c2c(-c3ccccc3)cc3ccccn23)cc(OC)c1OC (stereo unspecified),18.7 µM
11,CCC(C)(C)NC(=O)C(c1ccc(C)o1)N(Cc1cccs1)C(=O)Cn1nnc2ccccc21 (stereo unspecified),13.9 µM
12,CCOC(=O)c1sc(SCC(=O)Nc2ccc(N(C)C)cc2)nc1N,11.8 µM
13,O=c1[nH]c(Nc2nc3ccccc3o2)nc2c1CCCC2,4.52 µM
14,CCOC(=O)c1ccccc1Nc1cn(C(C)=O)c2ccccc12,14.5 µM
15,COc1ccc(CC(=O)Nc2ccc(-c3nc4cc(C)ccc4o3)c(O)c2)cc1OC,18.6 µM
16,CCN(CC)c1ccc2c(c1)oc(=O)c1c(Cl)cc(=O)oc12,7.29 µM
17,Cc1ccccc1CS(=O)(=O)c1nnc([C@H](CC(C)C)NC(=O)OC(C)(C)C)o1,14.9 µM
18,O=c1[nH]c2cc3c(cc2cc1C(c1nnnn1Cc1ccccc1)N1CCCCCC1)OCCO3 (stereo unspecified),19.1 µM
